Measured values reported in ChEMBL document CHEMBL1145382, “Novel ergopeptides as dual ligands for adenosine and dopamine receptors” (J Med Chem, 2007).
Calls of active or inactive are those of the source. No cut-off for these calls is given here.

What follows are molecules tested against T1, Adenosine receptor A1 (Homo sapiens) (UniProt P30542) (assay: Displacement of [3H]R-PIA from adenosine A1 receptor in lamb striatum membrane at 50 uM after 1 hr). Conditions: Ovis aries, target entry is the homologue from another species.
T1 sequence (whole entry): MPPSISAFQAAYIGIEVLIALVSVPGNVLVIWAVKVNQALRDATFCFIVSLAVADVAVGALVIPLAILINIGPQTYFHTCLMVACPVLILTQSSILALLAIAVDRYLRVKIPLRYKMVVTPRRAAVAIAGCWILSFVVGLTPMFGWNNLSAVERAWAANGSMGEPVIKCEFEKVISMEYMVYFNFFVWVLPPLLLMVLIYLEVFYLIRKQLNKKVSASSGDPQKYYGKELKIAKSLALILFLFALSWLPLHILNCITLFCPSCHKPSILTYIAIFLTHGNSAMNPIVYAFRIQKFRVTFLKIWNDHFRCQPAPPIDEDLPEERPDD
Type: cell membranes
Outline: (§1)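 Single-concentration screen at 50 µM ergopeptide on lamb striatal membranes (0.5 mg protein/mL), 22 °C, 50 mM Tris-HCl pH 7.4. Radioligands: [3H]SCH 23390 1.2 nM (D1), [3H]YM 09151-2 0.9 nM (D2), [3H]R-PIA 2.2 nM (A1, with MgCl2 and ADA), [3H]CGS 21680 20.1 nM (A2A, with MgCl2 and ADA). Specific binding displaced, after filtration and scintillation counting.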

Row | SMILES | Activity
1 | CC(C)[C@H](NC(=O)[C@@H]1C=C2c3cccc4[nH]cc(c34)C[C@H]2N(C)C1)C(=O)N[C@@H](Cc1ccc([N+](=O)[O-])cc1)C(=O)N1CCC[C@H]1C(N)=O | < 40%
2 | CC(C)[C@H](NC(=O)[C@@H]1C=C2c3cccc4[nH]cc(c34)C[C@H]2N(C)C1)C(=O)N[C@@H](CCC1CCCCC1)C(=O)N1c2ccccc2C[C@H]1C(N)=O | < 40%

The molecules below were run against T2, Adenosine receptor A2a (Homo sapiens, UniProt P29274) (assay: Agonist activity at adenosine A2A receptor in SH-SY5Y cells assessed as CGS-induced intracellular cAMP production at 50 uM). Conditions: not given.
T2 sequence (P29274 whole entry): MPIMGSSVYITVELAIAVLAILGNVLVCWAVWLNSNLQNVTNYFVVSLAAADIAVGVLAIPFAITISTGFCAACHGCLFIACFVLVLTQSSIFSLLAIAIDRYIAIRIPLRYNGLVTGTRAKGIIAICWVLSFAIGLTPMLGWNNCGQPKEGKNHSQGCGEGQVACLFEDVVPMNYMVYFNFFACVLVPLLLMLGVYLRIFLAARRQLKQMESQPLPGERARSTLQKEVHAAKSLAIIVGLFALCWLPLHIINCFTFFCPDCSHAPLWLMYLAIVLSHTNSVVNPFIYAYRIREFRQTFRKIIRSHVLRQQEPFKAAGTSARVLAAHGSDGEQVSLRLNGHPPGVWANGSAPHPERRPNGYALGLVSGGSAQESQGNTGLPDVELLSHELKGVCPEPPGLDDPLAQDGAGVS
Type: functional, cell-based
Outline: (§2)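 SH-SY5Y neuroblastoma cells, endogenous A2AR, stably carrying human D2LR. Serum-starved 12-16 h, in HBSS with 50 µM zardaverine for 10 min, then 50 µM ergopeptide, alone or with the A2AR agonist CGS. 35 min total incubation. cAMP by competitive enzyme immunoassay. Three to six determinations, Student's t test.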

Row | SMILES | Activity
3 | CC(C)[C@H](NC(=O)[C@@H]1C=C2c3cccc4[nH]cc(c34)C[C@H]2N(C)C1)C(=O)N[C@@H](Cc1ccc([N+](=O)[O-])cc1)C(=O)N1CCC[C@H]1C(N)=O | inactive
4 | CC(C)[C@H](NC(=O)[C@@H]1C=C2c3cccc4[nH]cc(c34)C[C@H]2N(C)C1)C(=O)N[C@@H](CCC1CCCCC1)C(=O)N1c2ccccc2C[C@H]1C(N)=O | inactive

The molecules below were run against D(2) dopamine receptor (Homo sapiens) (UniProt P14416) (assay: Agonist activity at dopamine D2 receptor in SH-SY5Y cells assessed as inhibition of forskolin-activated intracellular cAMP production at 50 uM). Conditions: not given.
Sequence of D(2) dopamine receptor (Homo sapiens) (P14416 whole entry): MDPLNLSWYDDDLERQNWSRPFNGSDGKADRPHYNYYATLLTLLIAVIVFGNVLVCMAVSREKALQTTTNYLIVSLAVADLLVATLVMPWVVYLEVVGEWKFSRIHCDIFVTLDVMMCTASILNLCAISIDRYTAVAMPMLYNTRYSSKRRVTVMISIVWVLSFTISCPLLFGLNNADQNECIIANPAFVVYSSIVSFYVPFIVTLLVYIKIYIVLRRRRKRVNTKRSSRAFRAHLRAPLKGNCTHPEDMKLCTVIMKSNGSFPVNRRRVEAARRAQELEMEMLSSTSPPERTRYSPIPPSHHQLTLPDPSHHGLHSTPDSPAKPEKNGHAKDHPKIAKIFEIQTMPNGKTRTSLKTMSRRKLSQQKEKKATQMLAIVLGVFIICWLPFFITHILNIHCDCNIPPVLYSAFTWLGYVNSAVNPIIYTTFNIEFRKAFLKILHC
Type: functional, cell-based
Outline: (§3)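 SH-SY5Y cells expressing human D2LR, preincubated 5-10 min at 22 °C with 5 µM ZM to block A2AR. Then 50 µM zardaverine, 10 µM forskolin, and 50 µM ergopeptide, with or without 150 nM quinpirole or 50 µM raclopride. 35 min total. cAMP by enzyme immunoassay. Three to six determinations, t test.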

Row | SMILES | Activity
5 | CC(C)[C@H](NC(=O)[C@@H]1C=C2c3cccc4[nH]cc(c34)C[C@H]2N(C)C1)C(=O)N[C@@H](Cc1ccc([N+](=O)[O-])cc1)C(=O)N1CCC[C@H]1C(N)=O | Active

These molecules were tested against D(1A) dopamine receptor (Homo sapiens) (UniProt P21728) (assay: Displacement of [3H]SCH 23390 from dopamine D1 receptor in lamb striatum membrane at 50 uM after 1 hr). Conditions: Ovis aries, target entry is the homologue from another species.
Sequence of D(1A) dopamine receptor (Homo sapiens) (P21728 whole entry): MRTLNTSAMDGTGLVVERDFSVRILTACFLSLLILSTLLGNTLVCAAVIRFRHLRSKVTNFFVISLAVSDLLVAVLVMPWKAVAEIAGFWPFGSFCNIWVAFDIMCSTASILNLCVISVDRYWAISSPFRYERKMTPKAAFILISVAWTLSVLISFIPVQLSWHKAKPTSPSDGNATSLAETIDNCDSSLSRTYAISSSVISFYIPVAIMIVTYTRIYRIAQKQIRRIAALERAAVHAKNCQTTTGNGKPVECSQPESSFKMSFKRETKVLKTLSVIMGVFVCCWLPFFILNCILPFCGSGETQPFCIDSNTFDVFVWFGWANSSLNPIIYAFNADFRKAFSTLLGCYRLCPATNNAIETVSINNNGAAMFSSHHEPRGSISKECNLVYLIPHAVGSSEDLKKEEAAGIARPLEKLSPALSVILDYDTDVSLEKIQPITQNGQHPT
Type: cell membranes
Outline: as §1

Row | SMILES | Activity
6 | CC(C)[C@H](NC(=O)[C@@H]1C=C2c3cccc4[nH]cc(c34)C[C@H]2N(C)C1)C(=O)N[C@@H](Cc1ccc([N+](=O)[O-])cc1)C(=O)N1CCC[C@H]1C(N)=O | < 40%
7 | CC(C)[C@H](NC(=O)[C@@H]1C=C2c3cccc4[nH]cc(c34)C[C@H]2N(C)C1)C(=O)N[C@@H](CCC1CCCCC1)C(=O)N1c2ccccc2C[C@H]1C(N)=O | < 40%

These molecules were tested against T2, Adenosine receptor A2a (assay: Displacement of [3H]CGS 21680 from adenosine A2A receptor in lamb striatum membrane at 50 uM after 2 hrs). Conditions: Ovis aries, target entry is the homologue from another species.
Type: cell membranes
Outline: as §1

Row | SMILES | Activity
8 | CC(C)[C@H](NC(=O)[C@@H]1C=C2c3cccc4[nH]cc(c34)C[C@H]2N(C)C1)C(=O)N[C@@H](Cc1ccc([N+](=O)[O-])cc1)C(=O)N1CCC[C@H]1C(N)=O | < 40%
9 | CC(C)[C@H](NC(=O)[C@@H]1C=C2c3cccc4[nH]cc(c34)C[C@H]2N(C)C1)C(=O)N[C@@H](CCC1CCCCC1)C(=O)N1c2ccccc2C[C@H]1C(N)=O | < 40%

Each molecule was assayed against D(2) dopamine receptor (Homo sapiens) (UniProt P14416) (assay: Displacement of [3H]YM 09151-2 from dopamine D2 receptor in lamb striatum membrane at 50 uM after 2 hrs). Conditions: Ovis aries, target entry is the homologue from another species.
Type: cell membranes
Outline: as §1

Row | SMILES | Activity
10 | CC(C)[C@H](NC(=O)[C@@H]1C=C2c3cccc4[nH]cc(c34)C[C@H]2N(C)C1)C(=O)N[C@@H](Cc1ccc([N+](=O)[O-])cc1)C(=O)N1CCC[C@H]1C(N)=O | < 40%
11 | CC(C)[C@H](NC(=O)[C@@H]1C=C2c3cccc4[nH]cc(c34)C[C@H]2N(C)C1)C(=O)N[C@@H](CCC1CCCCC1)C(=O)N1c2ccccc2C[C@H]1C(N)=O | < 40%

What follows are molecules tested against D(1A) dopamine receptor (Homo sapiens) (UniProt P21728) (assay: Antagonist activity at dopamine D1 receptor transfected in mouse L(tk-) cells assessed as inhibition of SKF-induced stimulation of forskolin-induced cAMP levels). Conditions: not given.
Type: functional, cell-based
Outline: (§4)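 Mouse Ltk- fibroblasts cotransfected with human A1R and D1R, serum-starved 12-16 h. In HBSS with 50 µM zardaverine, then 50 µM ergopeptide, with or without 20 nM SKF or 50 µM SCH. 35 min total incubation. cAMP by competitive enzyme immunoassay. Three to six determinations, t test.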

Row | SMILES | Activity
12 | CC(C)[C@H](NC(=O)[C@@H]1C=C2c3cccc4[nH]cc(c34)C[C@H]2N(C)C1)C(=O)N[C@@H](Cc1ccc([N+](=O)[O-])cc1)C(=O)N1CCC[C@H]1C(N)=O | inactive
13 | CC(C)[C@H](NC(=O)[C@@H]1C=C2c3cccc4[nH]cc(c34)C[C@H]2N(C)C1)C(=O)N[C@@H](CCC1CCCCC1)C(=O)N1c2ccccc2C[C@H]1C(N)=O | inactive

The molecules below were run against T1, Adenosine receptor A1 (Homo sapiens) (assay: Agonist activity at adenosine A1 receptor transfected in mouse L(tk-) cells assessed as decrease in forskolin-induced cAMP levels). Conditions: not given.
Type: functional, cell-based
Outline: (§5)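 Mouse Ltk- fibroblasts cotransfected with human A1R and D1R, preincubated 5-10 min at 22 °C with 50 µM SCH to block D1R. Then 50 µM zardaverine, 10 µM forskolin, and 50 µM ergopeptide, with or without 20 nM R-PIA or 50 µM DPCPX. 35 min total. cAMP by enzyme immunoassay. Three to six determinations.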

Row | SMILES | Activity
14 | CC(C)[C@H](NC(=O)[C@@H]1C=C2c3cccc4[nH]cc(c34)C[C@H]2N(C)C1)C(=O)N[C@@H](Cc1ccc([N+](=O)[O-])cc1)C(=O)N1CCC[C@H]1C(N)=O | inactive
15 | CC(C)[C@H](NC(=O)[C@@H]1C=C2c3cccc4[nH]cc(c34)C[C@H]2N(C)C1)C(=O)N[C@@H](CCC1CCCCC1)C(=O)N1c2ccccc2C[C@H]1C(N)=O | inactive

What follows are molecules tested against T2, Adenosine receptor A2a (assay: Antagonist activity at adenosine A2A receptor in SH-SY5Y cells assessed as CGS-induced intracellular cAMP production at 50 uM). Conditions: not given.
Type: functional, cell-based
Outline: as §2

Row | SMILES | Activity
16 | CC(C)[C@H](NC(=O)[C@@H]1C=C2c3cccc4[nH]cc(c34)C[C@H]2N(C)C1)C(=O)N[C@@H](Cc1ccc([N+](=O)[O-])cc1)C(=O)N1CCC[C@H]1C(N)=O | Active

These molecules were tested against D(2) dopamine receptor (Homo sapiens) (UniProt P14416) (assay: Antagonist activity at dopamine D2 receptor in SH-SY5Y cells assessed as effect on forskolin-activated intracellular cAMP production at 50 uM). Conditions: not given.
Type: functional, cell-based
Outline: as §3

Row | SMILES | Activity
17 | CC(C)[C@H](NC(=O)[C@@H]1C=C2c3cccc4[nH]cc(c34)C[C@H]2N(C)C1)C(=O)N[C@@H](CCC1CCCCC1)C(=O)N1c2ccccc2C[C@H]1C(N)=O | Active

What follows are molecules tested against T2, Adenosine receptor A2a (assay: Displacement of [3H]CGS 21680 from adenosine A2A receptor in lamb striatum membrane after 2 hrs). Conditions: target entry is the homologue from another species.
Type: cell membranes, Ovis aries
Outline: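 Lamb striatal membranes (0.5 mg protein/mL), 22 °C, 50 mM Tris-HCl pH 7.4, with increasing ergopeptide concentrations. Conditions per receptor: D1 1.2 nM [3H]SCH 23390, 1 mM dopamine nonspecific. D2 0.9 nM [3H]YM 09151-2, 100 µM raclopride nonspecific. A1 2.2 nM [3H]R-PIA, 10 mM MgCl2, 0.2 U/mL ADA, 50 µM R-PIA nonspecific. A2A 20.1 nM [3H]CGS 21680, 10 mM MgCl2, 2 U/mL ADA, 1 mM CGS 21680 nonspecific. Filtration, scintillation counting. KD by nonlinear one- or two-site fit. Three to six determinations.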

Row | SMILES | Kd
18 | CC(C)[C@H](NC(=O)[C@@H]1C=C2c3cccc4[nH]cc(c34)C[C@H]2N(C)C1)C(=O)N[C@@H](CCC1CCCCC1)C(=O)N1c2ccccc2C[C@H]1C(N)=O | 25 µM

Each molecule was assayed against D(1A) dopamine receptor (Homo sapiens) (UniProt P21728) (assay: Agonist activity at dopamine D1 receptor transfected in mouse L(tk-) cells assessed as stimulation of cAMP levels). Conditions: not given.
Type: functional, cell-based
Outline: as §4

Row | SMILES | Activity
19 | CC(C)[C@H](NC(=O)[C@@H]1C=C2c3cccc4[nH]cc(c34)C[C@H]2N(C)C1)C(=O)N[C@@H](Cc1ccc([N+](=O)[O-])cc1)C(=O)N1CCC[C@H]1C(N)=O | Active
20 | CC(C)[C@H](NC(=O)[C@@H]1C=C2c3cccc4[nH]cc(c34)C[C@H]2N(C)C1)C(=O)N[C@@H](CCC1CCCCC1)C(=O)N1c2ccccc2C[C@H]1C(N)=O | Active

These molecules were tested against T1, Adenosine receptor A1 (Homo sapiens) (assay: Antagonist activity at adenosine A1 receptor transfected in mouse L(tk-) cells assessed as inhibition of R-PIA-induced decrease in forskolin-induced cAMP levels). Conditions: not given.
Type: functional, cell-based
Outline: as §5

Row | SMILES | Activity
21 | CC(C)[C@H](NC(=O)[C@@H]1C=C2c3cccc4[nH]cc(c34)C[C@H]2N(C)C1)C(=O)N[C@@H](Cc1ccc([N+](=O)[O-])cc1)C(=O)N1CCC[C@H]1C(N)=O | Active
22 | CC(C)[C@H](NC(=O)[C@@H]1C=C2c3cccc4[nH]cc(c34)C[C@H]2N(C)C1)C(=O)N[C@@H](CCC1CCCCC1)C(=O)N1c2ccccc2C[C@H]1C(N)=O | Active
